# Source: PubChem
# DAGLB inhibitor = diacylglycerol lipase beta (human) inhibition; Q8NCG7; HEK293T DAGLB membrane lysate, EnzChek fluorogenic substrate; inhibition, % at 5.17 µM; hit rate 0.059% among 340,000; AID 504411; in the data active = inhibition above about 34%;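 note: 0% = enzyme with vehicle and 100% = wells lacking enzyme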
# Target sequence (Q8NCG7 whole entry, looked up): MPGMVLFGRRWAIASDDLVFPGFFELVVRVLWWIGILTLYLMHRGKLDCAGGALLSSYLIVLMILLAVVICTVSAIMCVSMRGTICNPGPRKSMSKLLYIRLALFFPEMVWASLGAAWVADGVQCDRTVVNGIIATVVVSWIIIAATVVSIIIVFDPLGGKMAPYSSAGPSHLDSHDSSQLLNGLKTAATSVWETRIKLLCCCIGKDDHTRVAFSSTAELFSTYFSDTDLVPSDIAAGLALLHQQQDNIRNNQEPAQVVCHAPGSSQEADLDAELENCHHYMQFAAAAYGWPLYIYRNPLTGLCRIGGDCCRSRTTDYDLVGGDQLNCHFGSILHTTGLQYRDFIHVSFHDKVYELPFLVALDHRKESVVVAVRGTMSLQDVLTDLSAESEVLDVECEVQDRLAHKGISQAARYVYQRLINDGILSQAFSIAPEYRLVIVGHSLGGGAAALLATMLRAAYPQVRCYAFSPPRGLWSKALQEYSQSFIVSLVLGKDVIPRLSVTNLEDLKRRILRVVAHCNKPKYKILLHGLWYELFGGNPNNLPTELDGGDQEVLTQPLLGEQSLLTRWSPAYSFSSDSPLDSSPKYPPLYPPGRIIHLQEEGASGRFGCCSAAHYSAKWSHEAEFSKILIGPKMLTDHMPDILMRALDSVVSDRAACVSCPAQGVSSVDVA
# SKN-1 inh = inhibitors of C. elegans SKN-1 | inhibition, % at 21.8 µM | AID 624304 | hit rate 0.49% among 360,000 | C. elegans VP596 Pgst-4::GFP/RFP ratio, acrylamide-induced, 24 h;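 active = interference check ratio from 0.5 to 1.5 plus GFP to RFP signal ratio inhibition reaching or exceeding a fixed threshold, cut at about 30% in these data, passing the limit was not always enough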
# MsrA inhibitor = inhibits bovine methionine sulfoxide reductase A | hit rate 0.75% among 360,000 | inhibition, % at 15.5 µM | AID 651718 | purified bovine MsrA, absorbance read-out; in the data active = inhibition above about 4.5%;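 note: 0% = vehicle wells with enzyme and 100% = reference inhibitor wells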
# MIN6 prolif-1 = MIN6 beta-cell proliferation induction | MIN6 cells proliferation, ATPlite luminescence, 48 h; cells starved in 0.2% serum; 100% = growth in 10% serum | proliferation, % at 10 µM | hit rate 0.29% among 330,000;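 active = compounds whose signal lies at least 3.5 SD above the mean of all wells on their plate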;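 note: 0% = DMSO-treated cells in low-serum medium and 100% = 10% serum control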
# bovine MsrA act = activators of bovine methionine sulfoxide reductase A; purified bovine MsrA, absorbance read-out; hit rate 0.3% among 360,000; activation, % at 10.6 µM; in the data active = activation above about 7.5%;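 note: 0% = vehicle and 100% = reference activator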
# MT1-MMP act inh = inhibitors of human MT1-MMP activation. AID 651647. P50281. hit rate 0.061% among 360,000. HT1080 RFP-PRO-GFP cells, GFP/RFP ratio fluorescence, overnight; percent of plate control window, DMSO zero. GFP/RFP ratio change, % at 20 µM;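 active = GFP/RFP ratio change of at least 30% with cell ATP level not reduced by more than half and red fluorescence within 50% of control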
#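 Material: RFP-PRO-GFP reporter HT1080 cells. Dosing: single-point 20 µM compound, 1% DMSO. Controls: DMSO and RFP-L50D-GFP cell wells. Timing: cells overnight before dosing, compound overnight, 37 °C, 5% CO2. Measure: GFP/RFP fluorescence ratio.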
# MIN6 prolif-2 = MIN6 beta-cell replication induction, confirmed; shares compounds with MIN6 prolif-1; MIN6 beta-cell proliferation, ATPlite luminescence, 48 h; cells kept in 0.2% serum; scaled between 0.2% and 10% serum; proliferation increase, % at 50 µM; 920 tested, under 10 active;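 active = proliferation increase above 40% at any of the four tested concentrations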
# * hit, by the source's call; . = not tested or not shown. Only some compounds are listed: those with a hit (about 1.8% of all), similar ones and a draw of the others.
SMILES,DAGLB inhibitor,SKN-1 inh,MsrA inhibitor,MIN6 prolif-1,bovine MsrA act,MT1-MMP act inh,MIN6 prolif-2
O=C(NCc1ccc(F)cc1)C(c1ccco1)N(C(=O)c1csnn1)c1ccccc1 (stereo not drawn),0,-6,-1,11*,-1,0,-4
COC(=O)c1ccccc1NC(=O)c1cc(-c2ccc(C)cc2)on1,-4,-5,.,8.3*,-13,-4,0
COc1ccc(/C=C/C(=O)Nc2cc(C)on2)cc1,0,9,0,-3,-4,3,.
CCOC(=O)C1=CCN(S(=O)(=O)c2ccc(F)cc2)C1c1ccc(Cl)cc1 (stereo not drawn),.,.,0,.,.,.,.
COc1cccc(C(C(=O)NC2CCCCC2)N(C(=O)c2ccco2)c2ccc(-n3cnnn3)c(C)c2)c1 (stereo not drawn),-1,20,0,7.7*,0,-7,-2
CCCC(=O)N1CCN(c2nc3c(OC)ccc(Cl)c3s2)CC1,2,-20,0,-6,-1,-1,.
CCC[C@@H](O)c1cc2cc(OC)c(OC)cc2c(=O)o1,2,0,0,12*,-2,0,-6
COC(=O)[C@]12C[C@H](CC(=O)NCc3cccc4ccccc34)C(=O)N(Cc3ccc4c(c3)OCO4)C1=C[C@H](C(C)(C)C)O[C@@H]2C,.,.,1,.,.,.,.
CCCn1c(N)c(C(=O)COC(=O)/C=C/c2ccc(OC(F)F)c(OC)c2)c(=O)[nH]c1=O,3,5,-1,7.4*,-2,-2,-1
O=S1(=O)N[C@@H](Cc2ccccc2)COc2cc(N3CCOCC3)ccc21,.,.,0,.,.,.,.
COCCN(Cc1cc2ccc(C)cc2[nH]c1=O)S(=O)(=O)c1ccccc1,1,15,2,9.1*,-3,0,-1
C/C(CC(=O)Nc1ccc2ccccc2c1)=N\NC(=O)c1ccc(O)c(O)c1,8,-3,0,-4,-5,-4,.
CCCOc1ccc(-c2nc(OCC)c3ccccc3n2)cc1,-5,8,0,-4,-2,1,.
COc1cc2c(cc1OC)C(COc1ccccc1OC)N(C(=O)c1ccco1)CC2 (stereo not drawn),-1,-1,-1,8.8*,-1,2,0
CCOC(=O)C1=C(COC(=O)/C=C/c2ccccc2F)NC(=O)NC1C (stereo not drawn),-1,3,0,12*,0,3,-2
O=C(CSC1CCc2ccccc21)NN=Cc1ccco1 (stereo not drawn),.,.,-1,.,.,.,.
COc1ccc2c(Cl)c(C(=O)N/N=C/c3cccnc3)sc2c1,-2,20,2,15*,-3,1,-2
COc1ccc(CCNC(=O)CN2c3cccc4cccc(c34)S2(=O)=O)cc1,-5,-2,0,13*,-1,0,5
FC(F)(F)c1cccnc1N1CCN(c2ncnc3nc[nH]c23)CC1,3,-5,2,7,1,0,.
COc1ccc(C(CNC(=O)CCNC(=O)c2ccc(Br)cc2)N2CCOCC2)cc1 (stereo not drawn),1,-8,-1,12*,-7,-3,-2
COc1ccccc1N(C(=O)c1ccco1)C(C(=O)NC1CCCC1)c1cccs1 (stereo not drawn),-2,-4,0,0.0*,-3,-1,-1
COc1ccccc1C(=O)NCC(C)(C)CN=C1NS(=O)(=O)c2ccccc21,0,11,0,6.6*,-1,0,-2
Cn1c(=O)c2cc(NC(=O)CCc3ccc(O)cc3)ccc2n1Cc1cccc(C(F)(F)F)c1,.,12,0,.,-4,-4,.
Cc1ccc(C2=NS(=O)(=O)N(C)C(C(=O)NCc3cccs3)=C2)cc1,-5,-10,4,-3,-3,5,.
COc1ccc(/C=C/C(=O)C(C)(C)C)cc1OC,-2,-8,3,6.6*,1,-3,1
SMILES,DAGLB inhibitor,SKN-1 inh,MsrA inhibitor,MIN6 prolif-1,bovine MsrA act,MT1-MMP act inh,MIN6 prolif-2
C=CCOn1c(=O)c(-c2ccc(F)cc2)[n+]([O-])c2ccccc21,0,-12,0,11*,-3,1,3
O=[N+]([O-])c1ccc(C2CCCC/C2=N/OCc2ccc(F)cc2)c([N+](=O)[O-])c1 (stereo not drawn),-13,3,3,-6,-2,-4,.
COc1ncnc(-c2ccccc2)c1-c1ccccc1,-6,6,0,7.8*,-4,-3,1
COc1ccc([N+](=O)[O-])cc1NCc1cccnc1,-3,-4,3,11*,-2,1,2
Clc1ccc(-c2nnc(CNC3CC3)o2)cc1,1,14,0,9.5*,0,1,-3
Cc1nn(C)c(C)c1S(=O)(=O)N1CCCC(C(=O)NCCc2ccc(Cl)cc2)C1 (stereo not drawn),0,15,0,-3,-2,-2,.
CCCS(=O)(=O)NCCc1csc(-c2ccc(OC)c(OC)c2)n1,-2,1,1,1,-5,1,.
CCOC(=O)c1c(C)[nH]c(C)c1C(=O)CSc1nnnn1-c1ccccc1,-1,-13,1,5.5*,-15,1,3
Cc1ccc(NC2=C(Cl)C(=O)c3ccccc3C2=O)cc1,6,4,2,.,-2,-8,.
COc1ccc(OC)c(C(=O)CSc2nccc(-c3ccc(Br)cc3)n2)c1,-6,10,0,5.6*,3,-13,-3
COC(=O)[C@]12C[C@H](CC(=O)NCc3cccs3)C(=O)N(CCC3=CCCCC3)C1=C[C@H](C(C)(C)C)O[C@@H]2C,.,.,1,.,.,.,.
O=c1ccn(-c2cccc(C(F)(F)F)c2)nc1-c1ccn(-c2ccccc2F)n1,1,-5,0,9.4*,0,-11,-6
COC(=O)C1=C(C)N(Cc2ccccc2C(F)(F)F)C(=NCc2ccc3c(c2)OCO3)NC1c1cccc(F)c1 (stereo not drawn),.,.,0,.,.,.,.
Cc1ccc(/C=N/NC(=O)CSc2nc3ccccc3s2)o1,3,-14,1,0.0*,-1,-1,2
CCOc1ccc(C(=O)NCC(=O)OCCCC(=O)c2ccc(F)cc2)cc1OCC,2,-9,1,14*,-4,2,-2
O=C(NCCc1ccccc1Cl)[C@@H]1CCCN1C(=O)[C@@H](NS(=O)(=O)c1ccc(F)cc1F)C1CCCCC1,.,.,1,.,.,.,.
CCOc1ccc2[nH]c(C(=O)N/N=C/c3ccccc3OC)cc2c1,-5,-6,3,-3,-10,-2,.
COC(=O)[C@@H](N[C@H](/C=C/c1ccccc1)[C@@H](O)Cc1ccccc1)c1ccccc1,.,.,-1,.,.,.,.
CCCn1c(SCC(=O)N2CCOCC2)nnc1-c1ccncc1,2,7,1,0,2,0,.
CC1=C(C(=O)N(C)C)CC(CC(=O)NC2CCCC2)C(=O)N1CCC1=CCCCC1 (stereo not drawn),-1,3,1,.,0,-2,.
O=C1NC(c2ccccc2)(c2ccccc2)C(=O)N1CNc1ccccn1,.,.,0,.,.,.,.
